Source: ChEMBL document CHEMBL4706639, “Discovery of Novel Azetidine Amides as Potent Small-Molecule STAT3 Inhibitors” (J Med Chem, 2021)
≈ marks a conversion by molar mass, not a printed value. Each block holds one compound with its values, some of them ahead of it. Calls of active or inactive are those of the source. The calls are words filed in the database; no cut-off is given here.

What was measured:
[1] = test system: MDA-MB-231; experiment: Antiproliferative activity against human MDA-MB-231 cells assessed as reduction in cell viability at 2 uM incubated for 24 hrs by Trypan blue exclusion dye based phase contrast microscopic analysis; type: functional
Method in brief: (§1)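 Cells in 6-well culture, untreated or treated once with 2 μM compound. Harvested every 24 h (up to 96 h) and counted as viable cells by trypan blue exclusion under phase-contrast microscopy. Counts plotted against duration of treatment.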

[2] = molecular target: Signal transducer and activator of transcription 3 (Homo sapiens) (UniProt P40763); experiment: Binding affinity to STAT3 (unknown origin) assessed as change in enthalpy by isothermal titration calorimetry
[3] = test system: MDA-MB-231; experiment: Anticlonogenic activity against human MDA-MB-231 cells assessed as inhibition of colony formation at 0.5 to 1 uM incubated for 4 hrs by crystal violet staining based assay; type: functional, cell-based; conditions: dose 0.5-1 µM
Method in brief: (§2)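 MDA-MB-231 cells seeded as single-cell cultures (250 cells per well), treated once the next day with compound at 0–1 μM and grown until large colonies were visible. Colonies stained with crystal violet for 4 h and photographed. Three independent determinations.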

[4] = test system: MDA-MB-231; experiment: Antiproliferative activity against human MDA-MB-231 cells assessed as reduction in cell viability incubated for 72 hrs by CyQuant assay; type: functional, cell-based; conditions: MDA-MB-231, 72 h
[5] = molecular target: Signal transducer and activator of transcription 3 (Homo sapiens) (UniProt P40763); experiment: Inhibition of STAT3 phosphorylation at Y705 residues in human MDA-MB-468 whole cell lysate at 3 uM at 24 hrs by immunoblotting analysis; type: subcellular
Method in brief: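 MDA-MB-468 cells (DMEM, 10% heat-inactivated FBS) treated with 3 μM compound for 3–24 h or 0.05% DMSO; equal-protein whole-cell RIPA lysates run on SDS-PAGE and immunoblotted for pY705STAT3, total STAT3 and tubulin. Representative of two to three independent determinations.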

[6] = molecular target: Signal transducer and activator of transcription 3 (Homo sapiens) (UniProt P40763); experiment: Inhibition of oligonucleotide [32P]-labelled 5'-AGCITCATTTCCCGTAAATCCCTA hSIE probe binding to STAT3 in human MDA-MB-468 cell nuclear extract at 5 uM by EMSA analysis; conditions: time upper […], TDE = time-dependent effect
[7] = test system: MCF-10A; experiment: Cytotoxicity against human MCF-10A cells assessed as reduction in cell viability incubated for 72 hrs by CyQuant assay; type: cell-based
[8] = test system: MCF7; experiment: Antiproliferative activity against human MCF7 cells assessed as reduction in cell viability at 2 uM incubated for 24 hrs by Trypan blue exclusion dye based phase contrast microscopic analysis; type: functional; method in brief: as §1
[9] = test system: MCF7; experiment: Antiproliferative activity against human MCF7 cells assessed as reduction in cell viability incubated for 72 hrs by CyQuant assay; type: functional, cell-based; conditions: MCF7, 72 h
[10] = test system: MDA-MB-468; experiment: Antiproliferative activity against human MDA-MB-468 cells harbouring STAT3 assessed as reduction in cell viability incubated for 72 hrs by CyQuant assay; type: functional, cell-based; conditions: MDA-MB-468, 72 h
[11] = molecular target: Signal transducer and activator of transcription 3 (Homo sapiens) (UniProt P40763); experiment: Binding affinity to STAT3 (unknown origin) assessed as change in entropy by isothermal titration calorimetry
[12] = molecular target: T1, Signal transducer and activator of transcription 3 (Mus musculus, UniProt P42227); experiment: Inhibition of oligonucleotide [32P]-labelled 5'-AGCITCATTTCCCGTAAATCCCTA probe binding to STAT3 SH2 domain (unknown origin) preincubated for 30 mins followed by hSIE probe addition by EMSA analysis
[13] = molecular target: Signal transducer and activator of transcription 3 (Homo sapiens) (UniProt P40763); experiment: Inhibition of STAT3 in human MDA-MB-231 cells assessed as effect on EGFR expression at 1 to 3 uM incubated for 3 to 24 hrs by immunoblotting analysis; type: cell-based; conditions: dose 1-3 µM, time lower 3.0 hrs, time upper […]
Method in brief: (§3)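 MDA-MB-231 cells treated with 1 or 3 μM compound. Whole-cell lysates prepared in RIPA buffer and immunoblotted for EGFR, JAK2, Src, AKT and ERK1/2.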

[14] = Drug metabolism of compound in human liver microsomes assessed as hydroxy-acid metabolite formation; type: ADME, Microsome
[15] = molecular target: Signal transducer and activator of transcription 3 (Homo sapiens) (UniProt P40763); experiment: Inhibition of STAT3 in human MDA-MB-231 cells assessed as inhibition of VEGF expression at 1 to 3 uM incubated for 3 to 24 hrs by immunoblotting analysis; type: cell-based; conditions: dose 1-3 µM, time lower 3.0 hrs, time upper […]
Method in brief: (§4)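 MDA-MB-231 cells treated with 1 or 3 μM compound for 3–24 h. Equal-protein whole-cell lysates (RIPA) immunoblotted for c-Myc, Bcl-2, VEGF, survivin and tubulin. Control is 0.05% DMSO-treated cells. Two to three independent determinations.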

[16] = molecular target: Signal transducer and activator of transcription 3 (Homo sapiens) (UniProt P40763); experiment: Inhibition of STAT3 in human MDA-MB-231 cells assessed as effect on Src expression at 1 to 3 uM incubated for 3 to 24 hrs by immunoblotting analysis; type: cell-based; conditions: dose 1-3 µM, time lower 3.0 hrs, time upper […]; method in brief: as §3
[17] = molecular target: Signal transducer and activator of transcription 3 (Homo sapiens) (UniProt P40763); experiment: Inhibition of STAT3 in human MDA-MB-231 cells assessed as effect on JAK2 expression at 1 to 3 uM incubated for 3 to 24 hrs by immunoblotting analysis; type: cell-based; conditions: dose 1-3 µM, time lower 3.0 hrs, time upper […]; method in brief: as §3
[18] = Drug metabolism of compound in human liver microsomes assessed as metabolite formation; type: ADME, Microsome
[19] = molecular target: Signal transducer and activator of transcription 3 (Homo sapiens) (UniProt P40763); experiment: Inhibition of STAT3 in human MDA-MB-231 cells assessed as inhibition of c-myc expression at 1 to 3 uM incubated for 3 to 24 hrs by immunoblotting analysis; type: cell-based; conditions: dose 1-3 µM, time lower 3.0 hrs, time upper […]; method in brief: as §4
[20] = test system: MDA-MB-231; experiment: Anticlonogenic activity against human MDA-MB-231 cells assessed as inhibition of colony formation at 0.5 uM incubated for 4 hrs by crystal violet staining based assay; type: functional, cell-based; method in brief: as §2
[21] = molecular target: Signal transducer and activator of transcription 3 (Homo sapiens) (UniProt P40763); experiment: Inhibition of STAT3 in human MDA-MB-231 cells assessed as inhibition of survivin expression at 1 to 3 uM incubated for 3 to 24 hrs by immunoblotting analysis; type: cell-based; conditions: dose 1-3 µM, time lower 3.0 hrs, time upper […]; method in brief: as §4
[22] = molecular target: Signal transducer and activator of transcription 3 (Homo sapiens) (UniProt P40763); experiment: Inhibition of STAT3 in human MDA-MB-231 cells assessed as inhibition of Bcl-2 expression at 1 to 3 uM incubated for 3 to 24 hrs by immunoblotting analysis; type: cell-based; conditions: dose 1-3 µM, time lower 3.0 hrs, time upper […]; method in brief: as §4
[23] = molecular target: Signal transducer and activator of transcription 3 (Homo sapiens) (UniProt P40763); experiment: Inhibition of STAT3 in human MDA-MB-231 cells assessed as effect on Erk1/2 expression at 1 to 3 uM incubated for 3 to 24 hrs by immunoblotting analysis; type: cell-based; conditions: dose 1-3 µM, time lower 3.0 hrs, time upper […]; method in brief: as §3
[24] = molecular target: Signal transducer and activator of transcription 3 (Homo sapiens) (UniProt P40763); experiment: Inhibition of STAT3 in human MDA-MB-231 cells assessed as induction of PARP cleavage at 1 to 3 uM incubated for 3 to 24 hrs by immunoblotting analysis; type: cell-based; conditions: dose 1-3 µM, time lower 3.0 hrs, time upper […]
Method in brief: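 Equal-protein whole-cell lysates run on SDS-PAGE/Western and probed for full-length and cleaved PARP, pYSTAT3, STAT3 and tubulin. Control is 0.05% DMSO. Two independent determinations.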

[25] = molecular target: Signal transducer and activator of transcription 3 (Homo sapiens) (UniProt P40763); experiment: Inhibition of STAT3 in human MDA-MB-231 cells assessed as effect on Akt expression at 1 to 3 uM incubated for 3 to 24 hrs by immunoblotting analysis; type: cell-based; conditions: dose 1-3 µM, time lower 3.0 hrs, time upper […]; method in brief: as §3
[26] = Aqueous solubility of compound in simulated gastric fluid; type: physicochemical; conditions: simulated gi fluid
[27] = Aqueous solubility of compound in simulated intestinal fluid; type: physicochemical; conditions: simulated gi fluid
[28] = molecular target: T1, Signal transducer and activator of transcription 3; experiment: Inhibition of oligonucleotide [32P]-labelled 5'-AGCITCATTTCCCGTAAATCCCTA probe binding to STAT3 SH2 domain in mouse NIH3T3/v-Src nuclear extract preincubated for 30 mins followed by hSIE probe addition by EMSA analysis; type: subcellular, Nucleus

Chain of Signal transducer and activator of transcription 3 (Homo sapiens) (P40763 whole entry, the tested form may be a part): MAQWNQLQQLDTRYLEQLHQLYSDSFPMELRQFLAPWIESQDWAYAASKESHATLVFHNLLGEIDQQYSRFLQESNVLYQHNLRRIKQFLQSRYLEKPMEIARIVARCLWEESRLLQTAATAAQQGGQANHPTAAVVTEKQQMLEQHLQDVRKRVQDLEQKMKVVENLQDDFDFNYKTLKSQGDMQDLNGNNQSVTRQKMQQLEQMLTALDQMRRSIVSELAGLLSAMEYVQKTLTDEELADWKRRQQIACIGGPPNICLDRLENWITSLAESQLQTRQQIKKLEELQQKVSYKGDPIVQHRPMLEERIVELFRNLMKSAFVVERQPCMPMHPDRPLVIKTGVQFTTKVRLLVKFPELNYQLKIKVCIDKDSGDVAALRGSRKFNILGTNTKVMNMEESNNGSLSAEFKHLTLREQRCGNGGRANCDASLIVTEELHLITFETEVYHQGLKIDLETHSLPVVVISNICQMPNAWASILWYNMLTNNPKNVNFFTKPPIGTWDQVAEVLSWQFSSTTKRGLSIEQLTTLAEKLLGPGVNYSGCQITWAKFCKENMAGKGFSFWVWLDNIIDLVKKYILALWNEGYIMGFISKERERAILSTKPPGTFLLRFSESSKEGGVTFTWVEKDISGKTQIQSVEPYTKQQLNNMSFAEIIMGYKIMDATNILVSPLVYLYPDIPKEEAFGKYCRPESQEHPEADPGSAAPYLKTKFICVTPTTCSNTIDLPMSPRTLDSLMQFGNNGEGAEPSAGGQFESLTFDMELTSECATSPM
T1 sequence (P42227 whole entry, the tested form may be a part): as the sequence (P40763 whole entry, the tested form may be a part) above, with E760D counted along it

deltaH [2]: -20.8 kJ/mol
EC50 [4]: 1.7 µM
inhibition [5]: inactive
inhibition [6]: Tde
EC50 [9]: 7 µM
EC50 [10]: 1.9 µM
-TdeltaS [11]: -13.6 kJ/mol
Compound: O=C1NC(=O)c2cc(N(Cc3ccc(C4CCCCC4)cn3)C(=O)[C@H]3CCN3S(=O)(=O)c3c(F)c(F)c(F)c(F)c3F)ccc21
Activity [1]: Active
inhibition [3]: Active
EC50 [7]: 8.1 µM
Activity [8]: inactive

IC50 [12]: > 2 µM
Compound: O=C(NO)c1ccc(N(Cc2cnc(C3CCCCC3)cn2)C(=O)[C@H]2CCN2S(=O)(=O)c2c(F)c(F)c(F)c(F)c2F)c(F)c1

inhibition [13]: Active
Drug metabolism [14]: Metabolite_Detected
inhibition [15]: Active
inhibition [16]: Active
inhibition [17]: Active
Drug metabolism [18]: Metabolite_Detected
inhibition [19]: Active
inhibition [6]: Tde
EC50 [9]: 4.6 µM
EC50 [10]: 1 µM
inhibition [22]: Active
inhibition [23]: Active
inhibition [24]: Active
inhibition [25]: Active
-TdeltaS [11]: -11.9 kJ/mol
solubility [26]: 0.116 mg/mL (≈ 183 µM)
solubility [27]: 0.2 mg/mL (≈ 315 µM)
Compound: O=C1OCc2cc(N(Cc3ccc(C4CCCCC4)cn3)C(=O)[C@H]3CCN3S(=O)(=O)c3c(F)c(F)c(F)c(F)c3F)ccc21
inhibition [20]: Active
EC50 [7]: 4.6 µM
inhibition [21]: Active

Compound: COC(=O)c1ccc(N(Cc2cnc(C3CCCCC3)cn2)C(=O)[C@H]2CCN2S(=O)(=O)c2c(F)c(F)c(F)c(F)c2F)c(F)c1
inhibition [3]: Active
EC50 [7]: 4 µM
EC50 [9]: 8.9 µM
EC50 [10]: 1.4 µM
IC50 [28]: > 10 µM
